For 39 molecules, EC50 and IC50 results are on record in ChEMBL document CHEMBL1126792, “Structure-activity relationships of beta-D-(2S,5R)- and alpha-D-(2S,5S)-1,3-oxathiolanyl nucleosides as potential anti-HIV agents” (J Med Chem, 1993).

By EC50 is commonly meant the concentration at which the effect is half-maximal. As usually defined, the IC50 is the concentration that inhibits the measured activity by half. The low end stands for inhibition by little substance, the high end for a need for much substance.

Test [1] concerns Human immunodeficiency virus 1. The test is described as follows: Concentration required for antiviral activity in PBMC (human peripheral blood mononuclear cells) infected with HIV-1 strain LAV. The class given is functional, organism-based. The method, boiled down:
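Human PBM cells infected with HIV-1 strain LAV. EC50 is the concentration giving 50% inhibition of virus production, measured as reverse transcriptase (RT) levels in culture supernatant. Values are the mean of triplicates, calculated by the median method.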

The next test deals with Vero. The test is described as follows: Inhibition of cell growth in vero cells. It is filed as functional, cell-based. Particulars: Chlorocebus sabaeus. The method, boiled down: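 Vero cell cytotoxicity assay; IC50 = concentration giving 50% inhibition of cell growth; mean of triplicate values, calculated by the median method.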
The subject of test [2] is Human immunodeficiency virus 1. In words: Inhibition of cell growth against HIV-1 infected PBM (Human peripheral blood mononuclear) cells. It is filed as functional, organism-based. The procedure, abridged:
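Growth of human PBM cells measured in cytotoxicity assay; IC50 = concentration giving 50% inhibition of cell growth; mean of triplicate values, calculated by the median method.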

The mark [3] stands for this setting: Human immunodeficiency virus 1, PBMC.

With `Nc1ccn([C@H]2CO[C@@H](CO)O2)c(=O)n1`, in test [1] (setting [3]), the EC50 worked out at 0.016 µM.

In the case of `Cc1cn([C@@H]2CS[C@@H](CO)O2)c(=O)[nH]c1=O`, the IC50 (in the test with Vero; in test [2]) was more than 100 µM throughout. This molecule also had an EC50 in test [1] (setting [3]) of more than 100 µM.

Turning to `Cc1cn([C@H]2CS[C@@H](CO)O2)c(=O)nc1N`, the IC50 (in the test with Vero; in test [2]) was more than 100 µM in each case. The molecule also came in with a concentration giving a half-maximal response (EC50) in test [1] (setting [3]) of 0.172 µM.

As to `CNc1ncnc2c1ncn2[C@@H]1CS[C@@H](CO)O1`, the IC50 (in the test on Vero; in test [2]) was more than 100 µM in each case. This molecule yielded an EC50 in test [1] (setting [3]) of 11.7 µM.

Turning to `Cc1cn([C@@H]2CS[C@@H](CO)O2)c(=O)nc1N`, the concentration for half-maximal inhibition (IC50) (in the test with Vero; in test [2]) was more than 100 µM in each case. In test [1] (setting [3]), this molecule gave an EC50 of more than 100 µM.

For `O=c1[nH]c(=O)n([C@H]2CS[C@@H](CO)O2)cc1Br`, the half-inhibitory concentration (IC50) (with Vero; in test [2]) was more than 100 µM in each case. In addition, the half-maximal effective concentration (EC50) in test [1] (setting [3]) was more than 100 µM.

On to `Nc1nc(Cl)c2ncn([C@@H]3CS[C@@H](CO)O3)c2n1`, for which the IC50 (in the test on Vero; in test [2]) was more than 100 µM in each case. Moreover, the EC50 in test [1] (setting [3]) amounted to 5.6 µM.

As to `Nc1nc(=O)n([C@H]2CS[C@@H](CO)O2)cc1I`, the IC50 (with Vero; in test [2]) was more than 100 µM each time. This molecule also came in with an EC50 in test [1] (setting [3]) of 1.9 µM.

In the case of `Nc1ncnc2c1ncn2[C@H]1CS[C@@H](CO)O1`, the IC50 (with Vero; in test [2]) was more than 100 µM throughout. In test [1] (setting [3]), this molecule yielded a half-maximal effective concentration (EC50) of 0.28 µM.

For `O=c1[nH]c(=O)n([C@@H]2CS[C@@H](CO)O2)cc1Cl`, the IC50 (with Vero; in test [2]) was more than 100 µM each time. This molecule yielded a 50% effective concentration (EC50) in test [1] (setting [3]) of more than 100 µM.

With `O=c1ccn([C@H]2CS[C@@H](CO)O2)c(=O)[nH]1`, the IC50 (in the test with Vero; in test [2]) was more than 100 µM each time. For the same molecule, the EC50 in test [1] (setting [3]) came to 94.7 µM.

Take `O=c1[nH]c(=O)n([C@H]2CS[C@@H](CO)O2)cc1I`: the IC50 (with Vero; in test [2]) was more than 100 µM in each case. For the same molecule, in test [1] (setting [3]), the EC50 stood at 29.3 µM.

Turning to `Nc1nc2c(ncn2[C@H]2CO[C@@H](CO)O2)c(=O)[nH]1`, the midpoint of the response in test [1] (setting [3]), the EC50, lay at 0.03 µM.

Turning to `Nc1nc(O)c2ncn([C@H]3CS[C@@H](CO)O3)c2n1`, the IC50 (with Vero; in test [2]) was more than 100 µM each time. The same molecule returned an EC50 in test [1] (setting [3]) of 0.83 µM.

In the case of `Nc1nc(O)c2ncn([C@@H]3CS[C@@H](CO)O3)c2n1`, the IC50 in the test with Vero was 63.6 µM; in test [2] it was more than 100 µM. The same molecule had an EC50 in test [1] (setting [3]) of 7.62 µM.

As for `OC[C@H]1O[C@H](n2cnc3c(Cl)ncnc32)CS1`, the 50% inhibitory concentration (IC50) was 86.1 µM in the test on Vero and more than 100 µM in test [2]. The concentration for a half-maximal effect (EC50) in test [1] (setting [3]) amounted to 2.7 µM.

With `O=c1[nH]c(=O)n([C@@H]2CS[C@@H](CO)O2)cc1Br`, the half-maximal inhibitory concentration (IC50) (in the test on Vero; in test [2]) was more than 100 µM each time. This molecule came in with an EC50 in test [1] (setting [3]) of more than 100 µM.

`O=c1[nH]c(=O)n([C@H]2CS[C@@H](CO)O2)cc1F`: the concentration for half-maximal inhibition (IC50) (in the test with Vero; in test [2]) was more than 100 µM throughout. This molecule had an EC50 in test [1] (setting [3]) of 6.3 µM.

For the molecule `CNc1ncnc2c1ncn2[C@H]1CS[C@@H](CO)O1`, the IC50 (in the test with Vero; in test [2]) was more than 100 µM throughout. In addition, the EC50 in test [1] (setting [3]) was 1.1 µM.

In the case of `Nc1nc(F)nc2c1ncn2[C@@H]1CS[C@@H](CO)O1`, the IC50 is 45.4 µM with Vero and more than 100 µM in test [2]. The molecule also showed an EC50 in test [1] (setting [3]) of 61.9 µM.

As to `Nc1ncnc2c1ncn2[C@@H]1CS[C@@H](CO)O1`, the IC50 (in the test on Vero; in test [2]) was more than 100 µM each time. In test [1] (setting [3]), this molecule displayed an EC50 of 11.9 µM.

Turning to `Nc1ccn([C@@H]2CS[C@@H](CO)O2)c(=O)n1`, the IC50 (with Vero; in test [2]) was more than 100 µM each time. Further, the EC50 in test [1] (setting [3]) was more than 100 µM.

For `Nc1nc(=O)n([C@@H]2CS[C@@H](CO)O2)cc1Cl`, the IC50 in the test on Vero is 31.2 µM; in test [2] it was more than 100 µM. In addition, the EC50 in test [1] (setting [3]) is more than 100 µM.

As for `OC[C@H]1O[C@@H](n2cnc3c(O)ncnc32)CS1`, the IC50 (in the test with Vero; in test [2]) was more than 100 µM in each case. In addition, it took 0.05 µM to reach a half-maximal effect in test [1] (setting [3]) (EC50).

Turning to `Nc1nc(=O)n([C@H]2CS[C@@H](CO)O2)cc1Br`, the IC50 (in the test with Vero; in test [2]) was more than 100 µM in each case. In test [1] (setting [3]), this molecule returned an EC50 of 0.012 µM.

Turning to `O=c1[nH]c(=O)n([C@@H]2CS[C@@H](CO)O2)cc1I`, the IC50 (with Vero; in test [2]) was more than 100 µM throughout. For the same molecule, the response in test [1] (setting [3]) was half-maximal at 112 µM (EC50).

In the case of `Nc1nc(=O)n([C@@H]2CS[C@@H](CO)O2)cc1I`, the IC50 (with Vero; in test [2]) was more than 100 µM each time. This molecule also returned an EC50 in test [1] (setting [3]) of 0.28 µM.

`Nc1nc(=O)n([C@@H]2CS[C@@H](CO)O2)cc1Br`: the IC50 (with Vero; in test [2]) was more than 100 µM in each case. This molecule also registered an EC50 in test [1] (setting [3]) of more than 100 µM.

In the case of `Cc1cn([C@H]2CS[C@@H](CO)O2)c(=O)[nH]c1=O`, the IC50 (in the test on Vero; in test [2]) was more than 100 µM throughout. In test [1] (setting [3]), this molecule displayed an EC50 of 11.6 µM.

Consider `Nc1nc(=O)n([C@H]2CS[C@@H](CO)O2)cc1F`, for which the IC50 (in the test with Vero; in test [2]) was more than 100 µM each time. The molecule further returned an EC50 in test [1] (setting [3]) of 0.38 µM.

`OC[C@H]1O[C@@H](n2cnc3c(Cl)ncnc32)CS1`: the values for the IC50 (with Vero; in test [2]) were 46.5 µM and more than 100 µM, respectively. Besides, the midpoint of the response in test [1] (setting [3]), the EC50, lay at 0.48 µM.

Take `Nc1nc(F)nc2c1ncn2[C@H]1CS[C@@H](CO)O1`: the 50% inhibitory concentration (IC50) with Vero was 5.6 µM; in test [2], more than 100 µM. The same molecule gave a concentration for a half-maximal effect (EC50) in test [1] (setting [3]) of 2.8 µM.

For `Nc1nc(=O)n([C@H]2CS[C@@H](CO)O2)cc1Cl`, the IC50 (with Vero; in test [2]) was more than 100 µM throughout. The concentration for a half-maximal effect (EC50) in test [1] (setting [3]) was determined as 0.28 µM.

In the case of `Nc1nc(=O)n([C@@H]2CS[C@@H](CO)O2)cc1F`, the half-maximal inhibitory concentration (IC50) (in the test with Vero; in test [2]) was more than 100 µM each time. In test [1] (setting [3]), the midpoint of the response, the EC50, lay at 77.5 µM.

With `OC[C@H]1O[C@H](n2cnc3c(O)ncnc32)CS1`, the concentration for half-maximal inhibition (IC50) (in the test with Vero; in test [2]) was more than 100 µM each time. The molecule also had a 50% effective concentration (EC50) in test [1] (setting [3]) of more than 100 µM.

`O=c1[nH]c(=O)n([C@H]2CS[C@@H](CO)O2)cc1Cl`: the IC50 (in the test with Vero; in test [2]) was more than 100 µM throughout. The same molecule showed an EC50 in test [1] (setting [3]) of 30.4 µM.

For `Nc1nc(Cl)c2ncn([C@H]3CS[C@@H](CO)O3)c2n1` (racemic), the IC50 (in the test with Vero; in test [2]) was more than 100 µM in each case. A half-maximal response in test [1] (setting [3]) (EC50) required 0.52 µM.

Consider `Nc1ccn([C@@H]2CS[C@H](CO)O2)c(=O)n1` [LAMIVUDINE], for which the IC50 (in the test on Vero; in test [2]) was more than 100 µM in each case. This molecule yielded an EC50 in test [1] (pbmc) of 0.0018 µM.

For `Cc1cn([C@H]2C[C@H](N=[N+]=[N-])[C@@H](CO)O2)c(=O)[nH]c1=O` [ZIDOVUDINE], the IC50 (with Vero; in test [2]) was more than 100 µM throughout. Further, in test [1] (setting [3]), the EC50 came to 0.004 µM.
